An excerpt weighted towards active compounds, which were near 5.1% of everything screened.
NF-kB neuron act: raises NF-kB expression in human neuronal cells; fold change at 12.5 µM; 190,000 tested, 1.6% active; NF-kB reporter expression; active compounds read high; in the data active = fold change above about 3.3
STAT3 activator: increases IL-6 driven STAT3 reporter signal; 190,000 tested, 0.91% active; activation (% of control), % at 5.6 µM; U3A cells, IL-6 STAT3-luciferase reporter, luminescence; 100% = signal with IL-6 EC80 alone; AID 871;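 active = activation above the screen-wide mean of compound activation plus 3 SD, cut at about 130% in these data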;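 also: 0% = background luminescence of wells with medium and substrate only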
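Material: STAT1-lacking human U3A cells, STAT3 luciferase reporter | Benchmarks: IL-6-only wells as 100% reference | Probe or stimulus: IL-6 (33 ng/mL) | Timing: Compound 1 h, then IL-6 6 h at 37 °C | Detection: Luminescence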
STAT1 act: activators of IFN-gamma induced STAT1 signaling; NIH 3T3 STAT1-luciferase reporter, luminescence; 100% = IFN-gamma alone, no compound; activation (% of control), % at 5.5 µM; 200,000 tested, 2.6% active; AID 932;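 active = activation above the screen-wide mean activation plus 3 SD, cut at about 130% in these data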;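 also: raw ratio to IFN-gamma control signal so 100% means no change and 0% no light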
STAT3 inh-1: inhibitors of IL-6 induced STAT3 signaling; U3A cells, IL-6 STAT3-luciferase reporter, luminescence; host cell line lacks STAT1; inhibition, % at 5.5 µM; 190,000 tested, 0.89% active; AID 862;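 active = inhibition above the mean inhibition across all screened compounds plus 3 SD, cut at about 44% in these data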;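 also: 0% = DMSO only wells and 100% = 100 µM nifuroxazide control wells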
APP 5'UTR act: activates APP 5'UTR luciferase reporter | SH-SY5Y APP 5'UTR luciferase reporter, luminescence; zero percent = DMSO vehicle wells | activation, % at 2 µM | 190,000 tested, 1% active | AID 1276;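 active = activation above a set limit, based on mean plus 3 SD of controls, cut at about 140% in these data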
STAT1 blocker: inhibitors of IFN-gamma induced STAT1 signaling | NIH 3T3 STAT1-luciferase reporter, luminescence | inhibition, % at 5.5 µM | 200,000 tested, 0.35% active;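 active = inhibition above a set limit, the mean inhibition across all tested compounds plus 3 SD, cut at about 34% in these data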;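 also: 0% = IFN-gamma with DMSO and 100% = IFN-gamma with 300 µM nifuroxazide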
STAT3 inh-2: confirmation of STAT3 signaling inhibitors; U3A cells, IL-6 STAT3 luciferase reporter, luminescence; cell line lacks STAT1; AID 1265; 1,200 tested, 45% active; shares compounds with STAT3 inh-1; inhibition, % at 5.7 µM;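 active = inhibition above the hit cutoff computed for the primary STAT3 screen, cut at about 44% in these data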;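 also: 0% = IL-6 plus DMSO and 100% = IL-6 plus nifuroxazide control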
NFkB inh 2: NF-kappaB inhibition in STAT3 inhibitor counter-screen. AID 1308. 1,200 tested, 36% active. shares compounds with STAT3 inh-1. HEK293T NF-kB luciferase reporter, TNF-alpha induced. inhibition, % at 5.7 µM;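 active = inhibition above the mean of solvent-only control wells plus 3 SD, cutoff set per campaign, cut at about 13% in these data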;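 also: 0% = TNF-alpha with DMSO and 100% = TNF-alpha with MG high control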
STAT1 inh 2: STAT1 inhibition in STAT3 inhibitor counter-screen; 1,200 tested, 27% active; shares compounds with STAT3 inh-1; AID 1317; NIH 3T3 STAT1-luciferase reporter, IFN-gamma induced, luminescence; inhibition, % at 5.7 µM;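 active = inhibition above the mean plus 3 SD of solvent-only control wells, limit set per screening run, cut at about 16% in these data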;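 also: 0% = DMSO with IFN-gamma and 100% = nifuroxazide control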
The depositor's hits bear a star.

What do the screens show for `CN(C)c1ccc(-c2nnc(-c3cccs3)o2)cc1`?
NF-kB neuron act: 7.2*; STAT3 activator: 56; STAT1 act: 75; STAT3 inh-1: 55*; APP 5'UTR act: 163*; STAT1 blocker: 25; STAT3 inh-2: 11; NFkB inh 2: -28; STAT1 inh 2: -137

What do the screens show for `O=C1C2C3C=CC(C4CC34)C2C(=O)N1Cc1ccco1` (configuration not stated)?
NF-kB neuron act: 1.1; STAT3 activator: 105; STAT1 act: 112; STAT3 inh-1: -2; APP 5'UTR act: 25; STAT1 blocker: -13

What do the screens show for `O=C(COc1ccccc1[N+](=O)[O-])Nc1ccc(N2CCN(C(=O)c3cccs3)CC2)cc1`?
NF-kB neuron act: 0.61; STAT3 activator: 81; STAT1 act: 92; STAT3 inh-1: 26; APP 5'UTR act: 7; STAT1 blocker: 8

Results for CCCCC(=O)Nc1ccc(C(=O)NNC(=O)c2ccccc2Br)cc1 ?
NF-kB neuron act: 0.97; STAT3 activator: 100; STAT1 act: 104; STAT3 inh-1: 12; APP 5'UTR act: 0; STAT1 blocker: -5

How did COC(=O)c1ccc(CSc2nc3ccc(S(=O)(=O)N4CCOCC4)cc3[nH]2)cc1 do in these assays?
NF-kB neuron act: 0.95; STAT3 activator: 106; STAT1 act: 91; STAT3 inh-1: -8; APP 5'UTR act: 50; STAT1 blocker: 10

Results for CC(NC(=O)CCc1ccc(S(=O)(=O)NC2CCCCC2)cc1)c1ccccc1 (configuration not stated) ?
NF-kB neuron act: 0.83; STAT3 activator: 106; STAT1 act: 100; STAT3 inh-1: 1; APP 5'UTR act: -1; STAT1 blocker: 0

Results for CC(=O)Nc1ccc(C(=O)/C=C/c2ccco2)cc1 ?
NF-kB neuron act: 1.3; STAT3 activator: 105; STAT1 act: 101; STAT3 inh-1: -8; APP 5'UTR act: 38; STAT1 blocker: -1

What do the screens show for `O=C(CNc1cccc2ccccc12)N/N=C/C(Br)=C/c1ccccc1`?
NF-kB neuron act: 0.78; STAT3 activator: 90; STAT1 act: 91; STAT3 inh-1: 15; APP 5'UTR act: -7; STAT1 blocker: 10

What do the screens show for `Cc1nn(-c2ccccc2)c2c1C(c1ccccc1)C(C#N)=C(N)O2` (configuration not stated)?
NF-kB neuron act: 1.1; STAT3 activator: 122; STAT1 act: 96; STAT3 inh-1: -22; APP 5'UTR act: 26; STAT1 blocker: 4

Results for O=C(O)CCc1nc(-c2cccs2)no1 ?
NF-kB neuron act: 1.1; STAT3 activator: 106; STAT1 act: 96; STAT3 inh-1: -1; APP 5'UTR act: -2; STAT1 blocker: 4

What do the screens show for `CCn1c(-c2ccc(N(C)C)cc2)nc2ccccc21`?
NF-kB neuron act: 2.9; STAT3 activator: 64; STAT1 act: 108; STAT3 inh-1: 44*; APP 5'UTR act: 96; STAT1 blocker: -8; STAT3 inh-2: 16; NFkB inh 2: -35; STAT1 inh 2: -36

What do the screens show for `COc1ccc(-[n+]2c(C)cc(/C=C3\Sc4ccccc4N3C)cc2C)cc1`?
NF-kB neuron act: 5.4*; STAT3 activator: 28; STAT1 act: 74; STAT3 inh-1: 85*; APP 5'UTR act: -83; STAT1 blocker: 28; STAT3 inh-2: 85*; NFkB inh 2: 56*; STAT1 inh 2: 2

What do the screens show for `Cc1ccc(C(=O)NCC(=O)OC(C)C(=O)NCCC2=CCCCC2)cc1C` (configuration not stated)?
NF-kB neuron act: 1.1; STAT3 activator: 100; STAT1 act: 103; STAT3 inh-1: -1; APP 5'UTR act: -2; STAT1 blocker: -3

What do the screens show for `CC(C)Cn1c(N)c(C(=O)COC(=O)CC23CC4CC(CC(C4)C2)C3)c(=O)n(C)c1=O`?
NF-kB neuron act: 0.64; STAT3 activator: 41; STAT1 act: 79; STAT3 inh-1: 70*; APP 5'UTR act: -10; STAT1 blocker: 23; STAT3 inh-2: 73*; NFkB inh 2: 24*; STAT1 inh 2: 24*

How did CC(C)c1cc(C(N)=O)c(NC(=O)c2cccc(COc3ccc(Cl)cc3)c2)s1 do in these assays?
NF-kB neuron act: 3; STAT3 activator: 48; STAT1 act: 68; STAT3 inh-1: 63*; APP 5'UTR act: 80; STAT1 blocker: 34*; STAT3 inh-2: 32; NFkB inh 2: 8; STAT1 inh 2: 11

What do the screens show for `O=C(O)/C=C/c1cnn(-c2ccccc2)c1`?
NF-kB neuron act: 1.9; STAT3 activator: 66; STAT1 act: 74; STAT3 inh-1: 45*; APP 5'UTR act: 90; STAT1 blocker: 29; STAT3 inh-2: 13; NFkB inh 2: -14; STAT1 inh 2: -29

Results for CC(=O)OCC1(C)CN(c2ccccc2)NC1=O (configuration not stated) ?
NF-kB neuron act: 1.1; STAT3 activator: 104; STAT1 act: 107; STAT3 inh-1: -3; APP 5'UTR act: -6; STAT1 blocker: -9

Results for Cc1ccc(S(=O)(=O)C(C#N)c2nc3ccccc3nc2N2CCN(C)CC2)cc1 (configuration not stated) ?
NF-kB neuron act: 0.87; STAT3 activator: 67; STAT1 act: 109; STAT3 inh-1: 44*; APP 5'UTR act: -3; STAT1 blocker: -10; STAT3 inh-2: 59*; NFkB inh 2: 19*; STAT1 inh 2: 3

Results for Cc1cc(NCc2ccccn2)nc2ccccc12 ?
NF-kB neuron act: 1.3; STAT3 activator: 83; STAT1 act: 89; STAT3 inh-1: 24; APP 5'UTR act: -4; STAT1 blocker: 11

What do the screens show for `Clc1ccccc1-c1nnc(-c2ccc3c(c2)OCO3)o1`?
NF-kB neuron act: 7.4*; STAT3 activator: 66; STAT1 act: 111; STAT3 inh-1: 44*; APP 5'UTR act: 125; STAT1 blocker: -14; STAT3 inh-2: 11; NFkB inh 2: -26; STAT1 inh 2: -106

How did CCOC(=O)C1CCCN(C(=O)COc2ccc(N(C)S(=O)(=O)c3ccc(F)cc3)cc2)C1 (configuration not stated) do in these assays?
NF-kB neuron act: 1.6; STAT3 activator: 114; STAT1 act: 87; STAT3 inh-1: -16; APP 5'UTR act: -1; STAT1 blocker: 13

Results for CC(C)Oc1ccc(C(=O)NC2=NCCS2)cc1 ?
NF-kB neuron act: 8.3*; STAT3 activator: 51; STAT1 act: 94; STAT3 inh-1: 62*; APP 5'UTR act: 154*; STAT1 blocker: 4; STAT3 inh-2: 30; NFkB inh 2: -21; STAT1 inh 2: -79

Results for CC(C)c1ccc(NC(=O)c2cc(Br)ccc2Br)cc1 ?
NF-kB neuron act: 1.3; STAT3 activator: 97; STAT1 act: 105; STAT3 inh-1: 8; APP 5'UTR act: -17; STAT1 blocker: -6
